# Experimental data published in ChEMBL document CHEMBL1121644, “N-(aminophenyl)oxamic acids and esters as potent, orally active antiallergy agents” (1981).
# Calls of active or inactive are those of the source. The rule behind the calls is not given here.
# Experiments:
# Rattus norvegicus [1] = test: Antiallergic property in passive cutaneous anaphylaxis (PCA) test in rats upon intraperitoneal administration; assay type: functional; settings: for ED50: ip
# Summary of the method: (§1)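 Male Sprague-Dawley rats (200 g) were sensitized id on the shaved back with 0.05 mL of a 1:100 dilution of rat anti-ovalbumin IgE serum. After 48 h they were challenged iv with 1.0 mL of 0.8% ovalbumin containing 5 mg Evans blue, and killed 40 min later. Wheal area (mm²) was taken as the longest diameter times its perpendicular. ED50 is the dose halving wheal size versus control, from regression over at least four log-spaced doses with five rats per dose.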
# Rattus norvegicus [2] = test: Antiallergic property in passive cutaneous anaphylaxis (PCA) test in rats upon oral administration; assay type: functional; summary of the method: as §1
# Rattus norvegicus [3] = test: Percent inhibition of wheal size in passive cutaneous anaphylaxis (PCA) test at 50 mg/kg upon intraperitoneal administration; assay type: functional; settings: ip
# Summary of the method: (§2)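 Rats (male Sprague-Dawley, 200 g) were passively sensitized id with 0.05 mL of 1:100 IgE antiserum raised against ovalbumin. After a 48-h latency they were challenged iv with 0.8% ovalbumin (1.0 mL) plus 5 mg Evans blue. Skin was reflected 40 min later and stained wheals measured as longest diameter × perpendicular (mm²). Results are percent inhibition of wheal size versus control.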
# Rattus norvegicus [4] = test: Percent inhibition using passive cutaneous anaphylaxis (PCA assay) in rat at 1 mg/kg upon oral administration; assay type: functional; summary of the method: as §2
# Rattus norvegicus [5] = test: Antiallergic property in passive cutaneous anaphylaxis (PCA) test in rats upon intraperitoneal administration; NA=Not active at 100 mg/kg; assay type: functional, organism-based; design: dose 100 mg/kg; summary of the method: as §1
# Rattus norvegicus [6] = test: Percent inhibition of wheal size in passive cutaneous anaphylaxis (PCA) test at 50 mg/kg upon oral administration; assay type: functional; summary of the method: as §2
# Rattus norvegicus [7] = test: Antiallergic property in passive cutaneous anaphylaxis (PCA) test in rats upon oral administration; NA=Not active at 100 mg/kg; assay type: functional, organism-based; design: dose 100 mg/kg; summary of the method: as §1
# Rattus norvegicus [8] = test: Percent inhibition of wheal size in passive cutaneous anaphylaxis (PCA) test at 50 mg/kg (administered orally); assay type: functional; settings: po; summary of the method: as §2
SMILES,ED50 (Rattus norvegicus [1]) [mg/kg],ED50 (Rattus norvegicus [2]) [mg/kg],other results
CCOC(=O)C(=O)Nc1cccc(N(CC)CC)c1C#N,0.7,0.9,
CCCCNc1cccc(NC(=O)C(=O)OCC)c1C#N,0.3,0.3,
CCOC(=O)C(=O)Nc1ccc([N+](=O)[O-])cc1C#N,,,inhibition in vivo at 50 mg/kg (Rattus norvegicus [3]): 33%
CCOC(=O)C(=O)Nc1cc(N(C)C)ccc1C#N,1.9,> 100,
CCOC(=O)C(=O)Nc1cccc(C)c1C#N,5.3,4.6,
CCCNc1cccc(NC(=O)C(=O)[O-])c1C#N.[Na+],,,% inhibition at 1 mg/kg (Rattus norvegicus [4]): 83.1%
CCNc1cccc(NC(=O)C(=O)OCC)c1C#N,0.03,0.03,
CCOC(=O)C(=O)Nc1cccc(N(C)C)c1C#N,0.2,4.2,
CCOC(=O)C(=O)Nc1ccc(N(C)C)cc1C#N,1,2.4,
CCOC(=O)C(=O)Nc1cccc(C(=O)OC)c1C#N,1.2,0.8,
CCOC(=O)C(=O)Nc1cccc(OC(C)C)c1C#N,2,1,
CCNc1cccc(NC(=O)C(=O)O)c1C#N,,,inhibition in vivo at 1 mg/kg (Rattus norvegicus [4]): 58.9%
N#Cc1c(N)cccc1NC(=O)C(=O)O,,,inhibition in vivo at 1 mg/kg (Rattus norvegicus [4]): 21.2%
CCOC(=O)C(=O)Nc1cccc(C(C)C)c1C#N,,,ED50 (Rattus norvegicus [5]): inactive; inhibition in vivo at 50 mg/kg (Rattus norvegicus [6]): 18%
CCOC(=O)C(=O)Nc1cccc(N2CCN(C)CC2)c1C#N.Cl,0.04,10.3,
CCOC(=O)C(=O)Nc1cccc(F)c1C#N,1.2,59,
CCOC(=O)C(=O)Nc1ccccc1C#N,0.4,2.9,
CCOC(=O)C(=O)Nc1cccc(NC)c1C#N,0.2,0.1,
CCOC(=O)C(=O)Nc1c(C#N)cccc1N(C)C,,,ED50 (Rattus norvegicus [5]): inactive
CCOC(=O)C(=O)Nc1cccc(N(C)CC)c1C#N,0.3,0.5,
O=C([O-])c1cc(=O)c2c(OCC(O)COc3cccc4oc(C(=O)[O-])cc(=O)c34)cccc2o1.[Na+].[Na+] [CROMOLYN SODIUM],8,,ED50 (Rattus norvegicus [7]): inactive
CCOC(=O)C(=O)Nc1ccc(N)cc1C#N,1,8.8,
CCCCCOc1cccc(NC(=O)C(=O)OCC)c1C#N,,,Inhibition (Rattus norvegicus [1]): 25%

SMILES,ED50 (Rattus norvegicus [1]) [mg/kg],ED50 (Rattus norvegicus [2]) [mg/kg],other results
CCCNc1cccc(NC(=O)C(=O)OCC)c1C#N,0.5,0.7,
Cc1cccc(NC(=O)C(=O)O)c1C#N,,,inhibition in vivo at 1 mg/kg (Rattus norvegicus [4]): 32.3%
CCOC(=O)C(=O)Nc1cccc(N2CCCC2)c1C#N,,,inhibition in vivo at 50 mg/kg (Rattus norvegicus [3]): 83%; inhibition in vivo at 50 mg/kg (Rattus norvegicus [6]): 83%
CCOC(=O)C(=O)Nc1cccc(N2CCCCC2)c1C#N,2.2,,ED50 (Rattus norvegicus [7]): inactive
CCCCNc1cccc(NC(=O)C(=O)[O-])c1C#N.[Na+],,,% inhibition at 1 mg/kg (Rattus norvegicus [4]): 93.5%
CCOC(=O)C(=O)Nc1cccc(NC(C)=O)c1C#N,,,inhibition in vivo at 50 mg/kg (Rattus norvegicus [8]): 91%; inhibition in vivo at 50 mg/kg (Rattus norvegicus [3]): 91%
N#Cc1c(NC(=O)C(=O)O)cccc1N1CCOCC1,,,inhibition in vivo at 1 mg/kg (Rattus norvegicus [4]): 14.1%
CCOC(=O)C(=O)Nc1cccc([N+](=O)[O-])c1C#N,0.4,82,
COC(=O)c1cccc(NC(=O)C(=O)O)c1C#N,,,inhibition in vivo at 1 mg/kg (Rattus norvegicus [4]): 24.5%
CCN(CC)c1cccc(NC(=O)C(=O)O)c1C#N,,,inhibition in vivo at 1 mg/kg (Rattus norvegicus [4]): 99.2%
CCOC(=O)C(=O)Nc1cccc(OC)c1C#N,5.3,55.5,
CCOC(=O)C(=O)Nc1cccc(N(C)C(C)C)c1C#N,0.3,1.2,
CCOC(=O)C(=O)Nc1cccc(N2CCOCC2)c1C#N,1.2,6.3,
CC(C)Oc1cccc(NC(=O)C(=O)O)c1C#N,,,inhibition in vivo at 1 mg/kg (Rattus norvegicus [4]): 75.1%
CCOC(=O)C(=O)Nc1cccc(Br)c1C#N,,,ED50 (Rattus norvegicus [5]): inactive
CNc1cccc(NC(=O)C(=O)[O-])c1C#N.[Na+],,0.07,inhibition in vivo at 1 mg/kg (Rattus norvegicus [4]): 96%
CCOC(=O)C(=O)Nc1ccc(C(F)(F)F)c(N2CCOCC2)c1C#N,0.1,> 100,
CCOC(=O)C(=O)Nc1cccc(Cl)c1C#N,,,inhibition in vivo at 50 mg/kg (Rattus norvegicus [3]): 56%
CCOC(=O)C(=O)Nc1cccc(S(C)(=O)=O)c1C#N,,,ED50 (Rattus norvegicus [5]): inactive
CCOC(=O)C(=O)Nc1cccc(N)c1C#N,0.05,0.07,
CCN(C)c1cccc(NC(=O)C(=O)O)c1C#N,,,inhibition in vivo at 1 mg/kg (Rattus norvegicus [4]): 56.3%
CN(C)c1cccc(NC(=O)C(=O)O)c1C#N,,,inhibition in vivo at 1 mg/kg (Rattus norvegicus [4]): 54.7%
